For 36 sequences, folding enthalpy and Tm results are on record in the array DNA melting data of Ke et al. (doi:10.1101/2024.01.08.574731).

Data set [1] in a line: folding enthalpy; higher = less favourable; fluorescence melt of hairpins on a sequencing array, two-state fit. Conditions: sodium 0.088 M. In outline:
(§1)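 Folding enthalpy and melting temperature were estimated with bootstrapped two-state fits and combined across four replicates by inverse-variance weighting, with fitted temperatures raised by 9.35 °C to match UV melts. The data were Cy3 fluorescence of library hairpins, with annealed Cy3 and quencher oligos, on a sequenced MiSeq flow cell in 50 mM Na-HEPES pH 8.0, 25 mM NaCl, imaged in 2.5 °C steps up to 60 °C and normalised to pre-quench Cy3 and control constructs.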

Data set [2] is described as follows: melting temperature; fluorescence melt of hairpins on a sequencing array, two-state fit, raised by 9.35 °C to match UV melts. Particulars: sodium 0.088 M. A digest of the protocol:
as §1

For GATTTGGGAAACCGAATC ((((.((....)).)))), the folding enthalpy in data set [1] was -31.1 kcal/mol. Further, in data set [2], the Tm amounted to 44.5 °C.
The matching figures for GATTTTGAAAAAAATC ((((((....)))))): -23.7 kcal/mol and 40.7 °C.
For GATTTTGGAAACAAGATC (((.(((....))).))), the folding enthalpy in data set [1] was -22.4 kcal/mol. For the same sequence, the Tm in data set [2] amounted to 33.6 °C.
On to GCAAAAACGAAAGTTTGC (((..(((....)))))), for which the folding enthalpy in data set [1] is -26 kcal/mol. Besides, the Tm in data set [2] was 43.2 °C.
The matching figures for GCAAAACGAAAGTTTGC (((.(((....)))))): -30.6 kcal/mol and 50.8 °C.
Taken in the same sequence, the figures for GCAAAAGCGAAAGCTTGC (((..(((....)))))) were -18.3 kcal/mol and 51.4 °C.
For the sequence GCAAAAGGAAACCTTTGC (((((.(....).))))), in data set [1], the folding enthalpy was -30.4 kcal/mol. For the same sequence, the Tm in data set [2] worked out at 39.6 °C.
GCAAAAGGAAACTCTTGC ((((.((....)).)))): the folding enthalpy in data set [1] was -10.8 kcal/mol. Besides, the Tm in data set [2] turned out to be 27.4 °C.
Regarding GCAAAAGGAAACTTTCGC ((.((((....)))).)), in data set [1], the folding enthalpy was -20.5 kcal/mol. The Tm in data set [2] was determined as 31.8 °C.
Taken in the same sequence, the figures for GCAAAAGGAAACTTTTGC (((((((....))))))) were -45 kcal/mol and 56.5 °C.
With GCAAACGAAAGTTACTGC ((((((....)))..))), the folding enthalpy in data set [1] is -13.3 kcal/mol. For the same sequence, the Tm in data set [2] was found to be 27.3 °C.
As for GCAAACGAAAGTTATTGC ((((((....)))..))), the folding enthalpy in data set [1] was -18.5 kcal/mol. The Tm in data set [2] amounted to 31.7 °C.
As for GCAAAGAAATTTGC (((((....))))), the folding enthalpy in data set [1] is -19.4 kcal/mol. The Tm in data set [2] is 38.9 °C.
The matching figures for GCAAAGACGAAAGTCTGC (((..(((....)))))): -15.7 kcal/mol and 50.2 °C.
The matching figures for GCAAAGCGAAAGCATAGC ((.(.((....)).).)): -9.41 kcal/mol and 33.4 °C.
The matching figures for GCAAAGCGAAAGCATCGC ((.(.((....)).).)): -10.8 kcal/mol and 35.4 °C.
In the case of GCAAAGCGAAAGCTCCGC ((..(((....)))..)), the folding enthalpy in data set [1] is -11.4 kcal/mol. In addition, the Tm in data set [2] was 29 °C.
For GCAAAGCGAAAGCTCTGC (((.(((....))).))), the folding enthalpy in data set [1] is -31.1 kcal/mol. Also, the Tm in data set [2] came to 47 °C.
The matching figures for GCAAAGCGAAAGCTGTGC (((.(((....))).))): -41.6 kcal/mol and 54.4 °C.
The matching figures for GCAAAGCGAAAGCTTGGC ((.((((....)))).)): -38.7 kcal/mol and 62.9 °C.
For the sequence GCAAAGGCGAAAGCCTGC (((..(((....)))))), the folding enthalpy in data set [1] is -14.9 kcal/mol. In addition, in data set [2], the Tm was determined as 54.6 °C.
With GCAAAGGGAAACTTTTGC (((((.(....).))))), the folding enthalpy in data set [1] is -26.8 kcal/mol. The Tm in data set [2] stood at 41 °C.
Taken in the same sequence, the figures for GCAAATCGAAAGATGTGC (((.(((....))).))) were -28.3 kcal/mol and 48.8 °C.
In the case of GCAACACGAAAGTGTGC (((.(((....)))))), in data set [1], the folding enthalpy is -19 kcal/mol. The Tm in data set [2] was determined as 60.2 °C.
As to GCAACAGAAATGTTGC ((((((....)))))), the folding enthalpy in data set [1] is -40.1 kcal/mol. In data set [2], the Tm amounted to 56.6 °C.
Turning to GCAACCGAAAGGTACTGC ((((((....)))..))), the folding enthalpy in data set [1] was -13.9 kcal/mol. Besides, in data set [2], the Tm amounted to 33.5 °C.
The matching figures for GCAACCGAAAGGTATGC ((((((....))).))): -26.4 kcal/mol and 50.3 °C.
Take GCAACCGAAAGGTCATGC ((((((....)))..))): in data set [1], the folding enthalpy was -13 kcal/mol. Moreover, in data set [2], the Tm was determined as 32.3 °C.
Taken in the same sequence, the figures for GCAACCGAAAGGTCCTGC ((((((....)))..))) were -9.82 kcal/mol and 27.9 °C.
The matching figures for GCAACCGAAAGGTGATGC ((((((....)))..))): -18.5 kcal/mol and 43.2 °C.
Taken in the same sequence, the figures for GCAACCGAAAGGTTGTGC ((((((....)))..))) were -20.5 kcal/mol and 65.7 °C.
Turning to GCAACCGGAAACGGCTGC (((.(((....))).))), in data set [1], the folding enthalpy is -40.9 kcal/mol. In addition, in data set [2], the Tm is 53 °C.
The matching figures for GCAACCGGAAACGGTTAC (.(((((....))))).): -12.4 kcal/mol and 41.2 °C.
Taken in the same sequence, the figures for GCAACGCGAAAGCAATGC (((..((....))..))) were -11.1 kcal/mol and 40.6 °C.
For GCAACGCGAAAGCAGTGC (((..((....))..))), in data set [1], the folding enthalpy is -13.3 kcal/mol. In addition, the Tm in data set [2] is 52.1 °C.
Taken in the same sequence, the figures for GCAACGCGAAAGCATAGC ((.(.((....)).).)) were -9.72 kcal/mol and 37.5 °C.
